NPY Y1 blocker – NPY-Y1 receptor antagonists, primary screen, cell-based | inhibition, % at 3.6 µM | HEK293-CNG Y1 cells, membrane potential fluorescence; NPY at EC95, then isoproterenol | AID 1040, 2008 | 200,000 compounds, 1% hits;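 active = inhibition above the campaign mean inhibition of all tested compounds plus 3 SD, cut at about 20% in these data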
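Material: Y1- and CNG-channel-expressing HEK293 cells / Probe or stimulus: NPY 25 nM then isoproterenol 1 µM plus Ro 20-1724 25 µM / Doses: 3.6 µM single dose, DMSO 0.4% / Schedule: compound incubation 1 h at room temperature, readout 45 min post-stimulation / Signal: membrane potential fluorescence / Benchmarks: isoproterenol-only wells as full block versus NPY-plus-isoproterenol wells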
NPY-Y2 PAM-ag – NPY-Y2 potentiators or agonists, primary screen, cell-based; Neuropeptide Y receptor type 2 (Homo sapiens), P49146; cells expressing NPY-Y2, potentiator/agonist read-out; activation, % at 3.6 µM; 220,000 compounds, 0.45% hits; in the data active = activation above about 27%;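 note: cells stimulated with NPY near EC25 plus isoproterenol at EC100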
Target sequence (P49146 whole entry, looked up): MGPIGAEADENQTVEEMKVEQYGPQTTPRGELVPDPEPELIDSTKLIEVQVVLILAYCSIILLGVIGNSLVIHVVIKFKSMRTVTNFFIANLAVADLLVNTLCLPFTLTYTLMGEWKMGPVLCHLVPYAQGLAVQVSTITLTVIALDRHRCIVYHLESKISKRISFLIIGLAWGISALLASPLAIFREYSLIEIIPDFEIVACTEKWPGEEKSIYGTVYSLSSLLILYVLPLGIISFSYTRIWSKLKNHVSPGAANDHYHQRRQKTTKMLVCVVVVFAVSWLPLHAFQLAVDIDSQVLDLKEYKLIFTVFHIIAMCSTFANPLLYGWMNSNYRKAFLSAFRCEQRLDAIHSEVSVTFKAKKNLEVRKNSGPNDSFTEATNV
NPY Y2 blocker – NPY-Y2 receptor antagonists, primary screen, cell-based; 140,000 compounds, 0.99% hits; inhibition, % at 2.7 µM; NPY-Y2 expressing cells, antagonist mode; in the data active = inhibition above about 17%
NPY1 pot ag – NPY-Y1 receptor potentiators or agonists, primary screen, cell-based | Neuropeptide Y receptor type 1 (Homo sapiens), P25929 | NPY-Y1 expressing cells, potentiator/agonist activation | activation, % at 3.6 µM | 220,000 compounds, 0.37% hits | AID 1304, 2008; in the data active = activation above about 33%, passing the limit was not always enough;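 note: cells stimulated with NPY at EC10 then isoproterenol at EC100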
NPY-Y2 pot conf – NPY-Y2 potentiators or agonists, confirmation, cell-based | shares compounds with NPY-Y2 PAM-ag | cell-based NPY-Y2 potentiator/agonist assay | activation, % at 3.6 µM | 450 compounds, 20% hits | AID 1539, 2009; in the data active = activation above about 33%
NPY-Y1 counter – NPY-Y1 potentiators or agonists, counter-screen for NPY-Y2 potentiator project, cell-based, fluorescence | shares compounds with NPY-Y2 PAM-ag | Y1 HEK293-CNG cells, membrane potential fluorescence | activation, % at 3.6 µM | 450 compounds, 20% hits; in the data active = activation above about 45%;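 note: cells stimulated with submaximal NPY then isoproterenol with phosphodiesterase inhibitor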
NPY-Y1 agonist 2 – NPY-Y1 direct agonists, selectivity assay for NPY-Y2 potentiator project, cell-based, fluorescence. 450 compounds, 37% hits. activation, % at 3.6 µM. shares compounds with NPY-Y2 PAM-ag. HEK293 Y1-CNGC, membrane potential fluorescence, agonism;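 active = activation above the mean of DMSO-only control wells plus 3 SD, cut at about 18% in these data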;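 note: cells stimulated with 1 µM isoproterenol plus the PDE inhibitor Ro 20-1724; Y1 agonists lower the membrane potential dye signal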
CNGC inhibitor – CNGC cAMP sensor activity inhibitors, counter-screen for NPY-Y2 potentiator project, cell-based, HEK293-CNG parental, membrane potential fluorescence; 450 compounds, 32% hits; isoproterenol cAMP; inhibition, % at 3.6 µM; shares compounds with NPY-Y2 PAM-ag;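 active = inhibition above the control-well mean plus 3 SD of those wells, cut at about 22% in these data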
Y2 agonist ctr – NPY-Y2 direct agonists, counter-screen for NPY-Y2 potentiator project, cell-based, fluorescence. 450 compounds, 56% hits. HEK293 Y2/CNGC cells, membrane potential fluorescence, agonist mode. shares compounds with NPY-Y2 PAM-ag. AID 1710, 2009. activation, % at 3.6 µM;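 active = activation above the mean of solvent-only control wells plus 3 SD, cut at about 10% in these data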;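 note: cells stimulated by isoproterenol with no NPY added so direct agonism is tested; agonism lowers probe fluorescence through less cAMP and CNG channel opening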
Hits are given with their value; - = inactive; . = no result shown. Only some compounds are listed: those with a hit (about 1.8% of all), similar ones and a draw of the others.

SMILES	NPY Y1 blocker	NPY-Y2 PAM-ag	NPY Y2 blocker	NPY1 pot ag	NPY-Y2 pot conf	NPY-Y1 counter	NPY-Y1 agonist 2	CNGC inhibitor	Y2 agonist ctr
Cc1cc(N/C(=N/S(=O)(=O)c2ccc(F)cc2)c2ccccc2)n(-c2ccccc2)n1	-	28.1	.	-	-	-	-	-	-
CC(O)CN1C(=O)C(CC(=O)Nc2ccc(Cl)cc2)SC1=Nc1ccccc1 (stereo unspecified)	-	-	-	-	.	.	.	.	.
c1ccc2c(c1)OCC(c1nnc3sc(-c4cnccn4)nn13)O2 (stereo unspecified)	-	-	-	-	.	.	.	.	.
CCN(CC)c1nc(C#N)cc(-c2ccc(OC)cc2)n1	-	-	-	-	.	.	.	.	.
COc1cc(C2C(C(=O)c3ccco3)=C(O)C(=O)N2CCc2ccccc2)ccc1O (stereo unspecified)	-	-	-	-	.	.	.	.	.
COc1ccc(NS(=O)(=O)c2cccc(NC(=O)c3ccc(Cl)nc3)c2)cc1	-	-	.	-	.	.	.	.	.
CN1CCN(S(=O)(=O)c2ccc(Oc3ccc(F)c(Cl)c3)nc2)CC1	-	96	.	-	-	-	-	-	-
CC(C)C[C@H](NC(=O)CCn1nnc2ccccc2c1=O)C(=O)O	.	-	.	-	.	.	.	.	.
Cc1cc(C(=O)NNC(=O)Nc2ccc(Cl)cc2)no1	.	97	.	-	-	-	-	-	-
CCCOc1ccc(/C=N/NC(=O)c2ccc(Cn3cc([N+](=O)[O-])cn3)o2)cc1	-	41	-	-	-	-	-	-	-
CCOC(=O)c1c(C2CC2)csc1NC(=O)COC(=O)c1cnc(Cl)c(Cl)c1	-	60	-	-	-	-	-	-	-
COC(=O)CNC(=O)c1cccc(F)c1	-	-	-	-	.	.	.	.	.
CC(=O)c1ccc(NC(=O)COC(=O)c2ccccc2N=Nc2ccc(N(C)C)cc2)cc1	-	44.3	-	-	47.6	61.9	50.1	44.3	41.5
C/C=C(/C)C(=O)O[C@@H]1[C@H](OC(=O)C=C(C)C)c2c(ccc3ccc(=O)oc23)OC1(C)C	-	-	-	-	.	.	.	.	.
Cc1nn(Cc2ccc(F)cc2)c(C)c1NC(=O)c1cnn2c1NC(c1ccccc1)CC2C(F)(F)F (stereo unspecified)	-	34	-	-	-	-	19	22	27
CCN(Cc1cnn(C)c1)Cc1nc(C(c2ccccc2)c2ccccc2)no1	-	-	.	-	.	.	.	.	.
Clc1ccc2[nH]c3c(c2c1)CCc1cn[nH]c1-3	-	46.1	-	-	33.5	45.0	34.3	35.4	25.1
CSc1ccccc1-n1nnnc1SCC(=O)Nc1cc(C)ccc1C	-	-	-	-	.	.	.	.	.
CCSc1nnc(NC(=O)CCNS(=O)(=O)c2cc(Br)cnc2N)s1	-	28.1	-	-	-	-	24.3	-	24.3
COc1ccc(-c2cc(C(F)(F)F)nc(N3CCCCCC3)n2)cc1	-	-	-	-	.	.	.	.	.
O=C1/C(=C/c2ccc(O)c(O)c2)SC(=S)N1Nc1ccccc1	-	39.3	.	-	34.3	-	24.6	-	28.3
CCCOP(=O)(OCCC)C(Nc1ccc(C(C)C)cc1)c1ccc([N+](=O)[O-])cc1 (stereo unspecified)	-	35.2	-	-	-	-	-	-	-
OCC(CO)(CO)NC(=S)Nc1cc(Cl)cc(Cl)c1	.	-	.	-	.	.	.	.	.
O=C(NCc1cccc(Cl)c1)c1cc(COc2ccc3ncccc3c2)on1	-	37	.	-	-	-	-	-	-
COCCOC(=O)C(CC(=O)O)NCc1ccco1 (stereo unspecified)	.	48	.	-	-	-	-	-	15
SMILES	NPY Y1 blocker	NPY-Y2 PAM-ag	NPY Y2 blocker	NPY1 pot ag	NPY-Y2 pot conf	NPY-Y1 counter	NPY-Y1 agonist 2	CNGC inhibitor	Y2 agonist ctr
Cc1ccc(S(=O)(=O)N/N=C/C(C)(C)CO)cc1	-	-	-	-	.	.	.	.	.
Cn1c2c(c(=O)n(C)c1=O)C(C(F)(F)F)(C(F)(F)F)N=C(c1ccc(Cl)cc1)N2	-	49	-	-	-	-	-	-	-
Cc1cc(Cl)n2nc(C)c(-c3ccc(Cl)cc3)c2n1	-	28	.	-	42	59	59	63	45
O=C1C(Nc2ccccc2)=C/C(=N/S(=O)(=O)c2cccs2)c2ccccc21	-	48	-	-	68	74	60	53	67
CCc1c(C)c(C#N)c2nc3ccccc3n2c1N(C)C	-	101.1	-	-	-	-	-	-	-
O=C(NNc1ccc(C(F)(F)F)cc1[N+](=O)[O-])c1ccc(NS(=O)(=O)c2ccc(F)cc2)cc1	-	44.6	-	-	58.1	71.6	61.6	62.0	61.9
COc1ccc(Oc2ccc(/C=C/C(=O)c3ccc(O)cc3)cc2[N+](=O)[O-])cc1	-	38	-	-	-	-	23	-	11
O=C(N/N=C/c1cccc2cccnc12)c1ccccc1O	.	38.2	.	-	-	-	-	-	12.2
COc1ccc(OCC(O)CNC(=O)Nc2ccccc2)cc1 (stereo unspecified)	.	44	.	-	-	-	-	-	-
CC1c2ccccc2SC(CCCN(C)C)c2ccccc21 (stereo unspecified)	-	-	-	-	.	.	.	.	.
CCn1c2ccccc2c2cc(NC(=O)CN(C)CC(=O)Nc3ccc(N4CCOCC4)cc3)ccc21	-	26.8	.	-	-	-	-	-	17.7
CCN(CC(O)COCc1ccc(Cl)cc1)C1CCCCC1 (stereo unspecified)	-	-	.	-	.	.	.	.	.
COCCNC(=O)[C@H](CSCc1ccccc1)N1Cc2ccccc2C1=O	.	102	.	-	-	-	-	-	-
O=C(Nc1cccc(S(=O)(=O)Nc2ccc(Cl)cc2)c1)c1ccc(Cl)nc1	-	46.2	-	-	-	-	-	-	-
COc1ccc(OCC(O)CNC(=O)Nc2ccc(F)cc2)cc1 (stereo unspecified)	.	-	.	-	.	.	.	.	.
NC(=S)N=Nc1c(O)n(CCCl)c2ccc(Cl)cc12	-	-	.	-	.	.	.	.	.
O=C(O)C1CCCN1c1nc(C(F)(F)F)nc2ccccc12 (stereo unspecified)	-	75	.	-	-	-	-	-	-
Cc1ccccc1-n1c(SCC(=O)N/N=C/c2ccccc2OCC(=O)O)nc2ccccc2c1=O	.	-	.	-	.	.	.	.	.

Source: PubChem BioAssay (The Scripps Research Institute Molecular Screening Center)
